# Shown are actives, neighbours in structure and some others; about 2.1% of the full set was active somewhere.
# TDP2 absorb – human TDP2 enzyme inhibitors, primary screen, biochemical, epi absorbance, recombinant enzyme; Tyrosyl-DNA phosphodiesterase 2 (Homo sapiens), O95551; T5PNP hydrolysis, p-nitrophenol absorbance 415 nm; inhibition, % at 12.8 µM; 0.34% of 370,000 active; AID 720702, 2013;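 active = inhibition above the mean of all tested compounds plus 3 SD, set per campaign, cut at about 25% in these data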;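 also: 0% = DMSO with enzyme and 100% = buffer with substrate but no TDP2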
# Target sequence (O95551 whole entry, looked up): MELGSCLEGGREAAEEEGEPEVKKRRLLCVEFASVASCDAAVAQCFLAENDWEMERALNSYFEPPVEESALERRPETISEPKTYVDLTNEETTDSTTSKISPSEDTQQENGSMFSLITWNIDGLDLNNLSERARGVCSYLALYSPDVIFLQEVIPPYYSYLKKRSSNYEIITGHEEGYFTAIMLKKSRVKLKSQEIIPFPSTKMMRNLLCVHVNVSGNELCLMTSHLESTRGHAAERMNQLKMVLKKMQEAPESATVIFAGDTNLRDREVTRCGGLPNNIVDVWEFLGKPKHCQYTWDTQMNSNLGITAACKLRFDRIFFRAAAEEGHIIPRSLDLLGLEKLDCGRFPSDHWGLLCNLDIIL
#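 Material: recombinant human TDP2; quantity: TDP2 enzyme at 120 nM final; medium: Tris-HCl pH 7.5 with MgCl2; compound: single concentration, 12.8 µM nominal, with 1% DMSO; incubation: 2 h enzyme incubation at 37 °C; signal: epi absorbance; measure: percent inhibition; benchmarks: high control without enzyme, low control DMSO plus TDP2; repeats: singlicate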
# PP5 primary – PP5 phosphatase inhibitors, primary screen, biochemical, fluorescence. purified PP5c, OMFP substrate fluorescence. 0.18% of 320,000 active. Serine/threonine-protein phosphatase 5 (Homo sapiens), P53041. inhibition, % at 6.7 µM;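 active = inhibition above the campaign's mean inhibition across all tested compounds plus 3 SD, cut at about 9.5% in these data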;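 also: 0% = DMSO only and 100% = 100 µM cantharidin control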
# Apaf1 inhib – inhibitors of human Apaf-1 apoptosome, primary screen, biochemical, DEVD-Rh110 fluorescence, uHTS. Apoptotic protease-activating factor 1 (Homo sapiens), O14727. reconstituted apoptosome caspase-3 activity. inhibition, % at 20 µM. 0.71% of 330,000 active. AID 489030, 2010; active = inhibition of at least 40% at 20 µM;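 also: plate controls were DMSO wells for no effect and DEVD-CHO caspase inhibitor wells for full effect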
#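 Material: reconstituted apoptosome with Apaf-1, cytochrome c, caspase-9, procaspase-3, dATP / Buffer or medium: pH 7.5 Hepes buffer with CHAPS, BSA, DTT / Also added: cytochrome c with DEVD-Rh110 / Schedule: compound with Apaf-1, dATP, procaspase-3 30 min, then 50 min reaction, room temperature / Technique: rhodamine 110 fluorescence at Ex 480/Em 540 nm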
# GSTO1 counter – inhibitors of recombinant GSTO1, primary screen, counter-screen for RBBP9 inhibitor project, biochemical, fluorescence polarization. Glutathione S-transferase omega-1 (Homo sapiens), P78417. activity-based probe fluorescence polarization. inhibition, % at 5.96 µM. 1.1% of 300,000 active. AID 1974, 2009;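 active = inhibition above the campaign mean inhibition plus 3 SD, cut at about 35% in these data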;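 also: 0% = GSTO1-1 with DMSO and 100% = wells lacking GSTO1-1 enzyme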
# PP1 counter – PP1-alpha phosphatase inhibitors, primary screen, counter-screen for PP5 inhibitor project, biochemical, fluorescence, OMFP substrate, single point; Serine/threonine-protein phosphatase PP1-alpha catalytic subunit (Homo sapiens), P62136; 0.9% of 320,000 active; purified PP1alpha; inhibition, % at 6.7 µM;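 active = inhibition above the mean inhibition of all tested compounds plus 3 SD, computed separately for each screening campaign, cut at about 15% in these data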
# Target sequence (P62136 whole entry, looked up): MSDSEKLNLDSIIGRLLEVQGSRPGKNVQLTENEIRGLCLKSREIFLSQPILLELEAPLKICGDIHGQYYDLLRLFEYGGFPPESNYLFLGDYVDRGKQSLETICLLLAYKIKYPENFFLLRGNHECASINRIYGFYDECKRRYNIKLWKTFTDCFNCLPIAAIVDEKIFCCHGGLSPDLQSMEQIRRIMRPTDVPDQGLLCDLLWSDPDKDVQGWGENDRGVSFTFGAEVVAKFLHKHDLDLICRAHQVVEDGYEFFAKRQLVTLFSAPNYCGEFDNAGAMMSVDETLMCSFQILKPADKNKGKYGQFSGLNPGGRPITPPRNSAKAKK
# GSTO1 inh conf – GSTO1 inhibitor hit confirmation, counter-screen for RBBP9 inhibitor project, biochemical, fluorescence polarization, triplicate; shares compounds with GSTO1 counter; recombinant GSTO1, probe fluorescence polarization; inhibition, % at 5.96 µM; 54% of 2,400 active; AID 2176, 2009;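 active = inhibition above the primary screen's cutoff, its mean inhibition plus 3 SD, cut at about 35% in these data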;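 also: loss of polarization as inhibitors block binding of rhodamine sulfonate ester activity probe; 0% = GSTO1 with DMSO and 100% = wells lacking GSTO1 enzyme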
# The depositor's hits bear a star; nt = not tested or not shown; ! = repeats disagree.
SMILES,TDP2 absorb,PP5 primary,Apaf1 inhib,GSTO1 counter,PP1 counter,others
CN1c2ccc(Br)cc2[C@H]2NCC[C@H]2[C@H]1CO,-1,nt,nt,nt,nt,
COc1cc(/C=C/[N+](=O)[O-])ccc1O,4,1,-6,23,-1,
C=CCn1c(O)c(N=Nc2c(C)n(C)n(-c3ccccc3)c2=O)c(=O)[nH]c1=S,-7,1,-3,36*,3,
CNCCc1ccc(O)c(O)c1,-2,2,-6,73*,-2,GSTO1 inh conf=8
CCCCn1c(N)c(C(=O)OCC2CCCO2)c2nc3ccccc3nc21 (centres undefined),nt,9,27,81*,-6,GSTO1 inh conf=6
O=C(N/N=C/c1c(O)n(Cc2ccccc2)c(=O)[nH]c1=O)c1ccccc1O,-4,3,7,15,8,
CC1CN(C(=O)CCC(=O)N2CCC3(CC2)OCCO3)c2cc(Cl)ccc2O1 (centres undefined),2,1,0,-4,0,
COP(=O)(OC)C(NC(=O)/C=C/c1ccccc1)C(Cl)(Cl)Cl (centres undefined),-7,1,-3,39*,-2,GSTO1 inh conf=69*
NC(Cc1cc(O)c(O)cc1O)C(=O)O (centres undefined),nt,0,84*,72*,69*,
O=C(NC(Cc1ccccc1)P(=O)(O)Oc1ccccc1)OCc1ccccc1 (centres undefined),8,nt,nt,nt,nt,
CC(C)C[C@H]1C(=O)N2CCCC2[C@]2(O)O[C@](NC(=O)[C@@H]3C=C4c5cccc6[nH]cc(c56)CC4N(C)C3)(C(C)C)C(=O)N12 (some centres undefined),nt,2,87*,48*,11,
CCN1/C(=C\C=C\C2=[N+](CC)c3ccccc3C2(C)C)C(C)(C)c2ccccc21,nt,6,56*,-352,6,
CCC(=O)Nc1ccc(Cl)c(Cl)c1,-8,nt,nt,nt,nt,
CN1C(=O)[C@@]23C[C@]4(c5c[nH]c6ccccc56)c5ccccc5N(S(=O)(=O)c5ccccc5)[C@@H]4N2C(=O)[C@@H]1SS3,6,nt,nt,nt,nt,
C=CCN1CCc2cccc3c2[C@H]1Cc1ccc(O)c(O)c1-3,-21,2,20,87*,5,GSTO1 inh conf=17
CCCCCCC(=O)c1c(O)n(-c2ccc(OC)cc2)c(=O)[nH]c1=O (tested in a mixture with another compound),-1,3,-4,3,0,
Cc1cc(NC(=O)CCl)on1,-3,-1,-4,73*,-5,GSTO1 inh conf=99*
N#CC1c2ccccc2-n2nncc2CN1C(=O)c1ccc([N+](=O)[O-])o1 (centres undefined),6,nt,nt,nt,nt,
Clc1ccc(C[n+]2c(-c3ccccc3)cc(-c3ccccc3)cc2-c2ccccc2)cc1,2,1,52*,2,10,
O=C(CN1C(=O)CN=C(c2ccccc2)c2cc(Cl)ccc21)NC1CCCCC1,-8,nt,nt,nt,nt,
COc1ccc2c(c1)CC1(CN2C)C(=O)NC(=O)N(CCc2ccccc2)C1=O (centres undefined),3,-3,18,25,-1,
CCN(CC)c1ccc(N=Cc2c(O)[nH]c(=O)[nH]c2=O)cc1,8,1,4,56*,2,GSTO1 inh conf=1
Cc1cc(C)c(Cn2c(C(=O)O)c(C=O)c3ccccc32)c(C)c1,-10,-2,-1,7,8,
O=C(O)c1cccc2c1NC(C(=O)O)C1CC(Sc3ccccc3[N+](=O)[O-])C(Cl)C21 (centres undefined),17,3,nt,39*,13,GSTO1 inh conf=-21
O=C(NCCN1CCC2(CC1)C(=O)NCN2c1ccccc1)c1ccc(OC(F)(F)F)cc1,-1,nt,nt,nt,nt,
SMILES,TDP2 absorb,PP5 primary,Apaf1 inhib,GSTO1 counter,PP1 counter,others
COc1ccc(CC2c3cc(OC)c(OC)cc3CCN2C)cc1O (centres undefined),0,2,-2,9,-1,
COC(=O)C1C(O)C(C)C(O)C(C)/C=C\C=C(/C)C(=O)Nc2c(C)c(OC(C)=O)c3c(c2O)C(=O)C(C)=C2OCOC(=C23)/C(C)=C/C(C)(O)C(O)C(C)C1O (centres undefined),15,3,16,69*,-3,
c1cncc(-c2ccc3n2Cc2cnnn2-c2ccccc2-3)c1,-8,nt,nt,nt,nt,
N=c1c2c(-c3ccccc3)c(-c3ccccc3)n(Cc3ccccc3)c2ncn1C1CCC(O)CC1 (centres undefined),-10,nt,nt,nt,nt,
Brc1csc(N2CCNCC2)n1,3,nt,nt,nt,nt,
Oc1ccc(/C=N/NP(=S)(c2ccccc2)c2ccccc2)c(O)c1O,1,2,18,37*,0,
O=S(=O)(c1ccc(Cl)cc1)N1CC1c1ccccc1 (centres undefined),5,-2,0,35*,-7,
O=C(O)C1C2c3ccccc3C(c3ccccc32)C1C(=O)Nc1ccccc1 (centres undefined),-4,0,3,-4,-2,
O=C(CCl)Nc1nccs1,10,0,-1,92*,1,GSTO1 inh conf=99*
O=C1NC(=S)NC(=O)C1=Cc1ccc2c(c1)CCN2CCCCl,nt,1,24,51*,0,
CC(C)NC1(c2ccccc2)CCCCC1,-8,nt,nt,nt,nt,
O=[N+]([O-])c1cc(S(=O)(=O)c2ccc(O)c([N+](=O)[O-])c2)ccc1O,-17,0,1,40*,-1,GSTO1 inh conf=49*
COc1ccccc1N1C(=O)NC(=O)/C(=C/c2ccc([N+](=O)[O-])s2)C1=O,18,1,12,42*,0,
O=C(CN1C(=O)[C@@H](Cc2ccccc2)N=C(c2ccccc2)c2ccccc21)NC1CCCCC1,-3,nt,nt,nt,nt,
COc1ccc(CCNC(=O)c2c(N)n(CCN3CCOCC3)c3nc4ccccc4nc23)cc1OC,11,4,3,-2,-1,
Cc1c(N=Nc2c(O)[nH]c(=S)[nH]c2=O)c(=O)n(-c2ccccc2)n1C,3,3,-2,57*,-10,GSTO1 inh conf=6
Cc1cc(NC(=O)CCl)nn1C,-26,1,6,85*,-1,GSTO1 inh conf=86*
CCCCCn1c(=O)c(C(=O)NCCc2ccccc2)c(O)c2ccccc21,10,0,10,3,-1,
O=C1NC(=O)C(=Cc2ccc(Oc3ccc([N+](=O)[O-])cc3)cc2)C(=O)N1,nt,3,43*,49*,5,
CCCCCCn1c(N)c(C(=O)NCCN2CCOCC2)c2nc3ccccc3nc21,-17,8,52*,5,1,

# From PubChem BioAssay
